Calls of active or inactive are those of the source.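 Rule for the calls: active = compounds whose fitted GFP dose response EC50 is at or below 33 microM; inactive = the rest.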
How the values were obtained:
[1] = LAP4-GFP expression modulation, dose response, SAR follow-up, cell-based, KU SAR set 2, flow cytometry (AID 504469); details: S. cerevisiae LAP4-GFP strain, flow cytometry fluorescence, 3 h
Outline: (§1)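 System: S. cerevisiae LAP4-GFP yeast strain; buffer or medium: synthetic complete medium; incubation: compound exposure 3 h at 30 °C with rotation; signal: Flow-cytometric GFP fluorescence in kMESF units; read-out basis: EC50 of background-corrected GFP signal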

[2] = tested on: S. cerevisiae LAP4-GFP strain, flow cytometry fluorescence, 3 h; test: as above
Outline: as §1

Structure (SMILES) | GFP fluorescence (kMESF) ([1]; at 100 µM (top of the series)) | GFP fluorescence (kMESF) ([1]; at 300 µM (top of the series)) | further results
CNc1nc(N)c([N+](=O)[O-])c(Nc2ccccc2Br)n1 | 6.28 kMESF (inactive) |  | 
CNc1nc(N)c([N+](=O)[O-])c(Nc2ccccc2F)n1 | 6.21 kMESF (inactive) |  | 
COc1ccccc1-c1cc(Nc2cc(C)[nH]n2)nc(NCc2ccccc2)n1 |  | 4.66 kMESF (inactive) | 
CCNc1nc(NC2CCCCC2)c([N+](=O)[O-])c(N2CCOCC2)n1 | 6.5 kMESF (inactive) |  | 
CCOC(=O)c1c(N)nc(NC)nc1Nc1cccc(F)c1 |  | 4.41 kMESF (inactive) | 
CNc1nc(N)c([N+](=O)[O-])c(Nc2cccc(Br)c2)n1 | 6.21 kMESF (inactive) |  | 
CCNc1nc(N)c([N+](=O)[O-])c(Nc2cccc(Cl)c2)n1 | 6.21 kMESF (inactive) |  | 
COc1cccc(-c2cc(Nc3cc(C)[nH]n3)nc(NCc3ccccc3)n2)c1 |  | 4.54 kMESF (inactive) | 
COC(=O)c1cccc(-c2cc(Nc3cc(C)[nH]n3)nc(NCc3ccccc3)n2)c1 |  | 4.28 kMESF (inactive) | 
CNc1nc(N)cc(Nc2cccc(Cl)c2)n1 |  |  | EC50 [2]: 101 µM (inactive)
CNc1nc(NC2CCCCC2)c([N+](=O)[O-])c(N2CCOCC2)n1 | 6.42 kMESF (inactive) |  | 
CNc1nc(N)cc(Oc2cccc(Cl)c2)n1 |  | 4.73 kMESF (inactive) | 
CNc1nc(N)c([N+](=O)[O-])c(Nc2cccc(OC)c2)n1 | 6.21 kMESF (inactive) |  | 
CNc1nc(NC)c([N+](=O)[O-])c(Nc2cccc(Cl)c2)n1 | 6.28 kMESF (inactive) |  | 
Cc1cc(Nc2cc(Nc3ccccc3)nc(NCc3ccccc3)n2)n[nH]1 |  | 4.28 kMESF (inactive) | 
CNc1nc(N)c([N+](=O)[O-])c(Nc2cccc(Oc3ccccc3)c2)n1 | 6.57 kMESF (inactive) |  | 
CNc1nc(N)c(C(=O)c2ccc(C)c(C)c2)c(Nc2cccc(Cl)c2)n1 |  |  | EC50 [2]: 80.9 µM (inactive)
Cc1cc(Nc2cc(-c3ccccc3)nc(NCc3ccccc3)n2)n[nH]1 |  | 4.41 kMESF (inactive) | 
O=[N+]([O-])c1c(NC2CCCCC2)nc(NCc2ccccc2)nc1N1CCOCC1 |  | 4.34 kMESF (inactive) | 
CNc1nc(N)cc(Nc2ccccc2F)n1 |  | 4.66 kMESF (inactive) | 

— PubChem BioAssay AID504469 (NMMLSC, 2011)
